Assay results from different studies.
Each line is one published result; the experiments were not run side by side.
Effect on: cell growth or viability

Compound | cell line | test | conditions | endpoint | result
C#CCOc1ccc2oc(-c3ccc(OC)cc3)c(C(=O)OCC)c2c1CN1CCCCC1 | J774.A1 | resazurin |  | IC50 | 8.2 µM
C[C@H](Oc1nccc(-c2noc3c2CCC[C@@]32CCCc3sc(N)c(C#N)c32)n1)[C@@H]1CCCN1C | NCI-H727 |  | 5 days | EC50 | 0.109 µM
FC(F)(F)c1ccc(-c2cc(CNc3cccc4cccnc34)on2)cc1 | DND41 | MTS | 72 h | IC50 | 82.3 µM
Cc1nc(Nc2ncc(C(=O)Nc3c(C)cccc3Cl)s2)cc(N2CC[C@H](O)C2)n1 | JeKo-1 | ATP luminescence | 72 h | IC50 | > 10 µM
N/C(=N\O)c1ccc(-c2cc(CNc3cccc4cccnc34)on2)cc1 | DND41 | MTS | 72 h | IC50 | 2.3 µM
Nc1cccc2c1C(=O)N(C1CCC(=O)NC1=O)C2=O (stereo not shown) | OCI-Ly10 | CCK-8 | 7 days | IC50 | 0.36 µM
CCOc1ccc(-c2cc(C(=O)O)c(-c3ccc(Cl)cc3)o2)cc1 | WM 266-4 | MTT | 48 h | EC50 | 87 µM
C[C@H]1CNCCCN1c1nccc(-c2noc([C@@]3(C)CCCc4sc(N)c(C#N)c43)n2)n1 | NCI-H727 |  | 5 days | EC50 | > 1 µM
O=c1cc(OCc2cc(-c3ccccn3)no2)c2ccccc2o1 | DND41 | MTS | 72 h | IC50 | > 100 µM
C[C@H]1CNCCCN1c1nccc(-c2noc3c2CCC[C@@]32CCCc3sc(N)c(C#N)c32)n1 | NCI-H727 |  | 5 days | EC50 | 0.399 µM
C#CCNC(=O)c1c(-c2ccc(OC)cc2)oc2ccc(O)c(CN3CCCCC3)c12 | J774.A1 | resazurin | 18 h | IC50 | 27.8 µM
c1ccc(-c2cc(CNc3cccc4cccnc34)on2)cc1 | DND41 | MTS | 72 h | IC50 | > 100 µM
C[C@H]1CN(C)CCCN1c1nccc(-c2noc([C@@]3(C)CCCc4sc(N)c(C#N)c43)n2)n1 | NCI-H727 |  | 5 days | EC50 | > 1 µM
